≈ marks a conversion by molar mass, not a printed value.
Experiments:
[1] = system: Mus musculus; assay: Phototoxicity in Swiss albino mouse assessed as erythema at 140 mg/kg, po after 4 hrs of 18 J/cm'2 UV light irradiation; format: organism-based; set-up: dose 140 mg/kg, route oral; details: in vivo
In short: (§1)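 Female Swiss albino mice about 2 months old, 20-25 g, fasted at least 18 h, six per group. Single oral gavage of 140 mg/kg; vehicle 0.5% aqueous sodium carboxymethylcellulose at 10 ml/kg; lomefloxacin HCl 140 mg/kg as positive control. UVA for 4 h (about 18 J/cm²) from dosing. Both ears scored for erythema, edema and thickness pre-dose, at 4 h, and at about 24, 48, 72 and 96 h.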

[2] = system: Mus musculus; assay: Phototoxicity in Swiss albino mouse exposed to 18 J/cm'2 UV light irradiation assessed as ear thickness at 140 mg/kg, po; format: organism-based; set-up: dose 140 mg/kg, route oral; details: in vivo; in short: as §1
[3] = system: Mus musculus; assay: Phototoxicity in Swiss albino mouse assessed as ear thickness at 140 mg/kg, po measured after 4 hrs of 18 J/cm'2 UV light irradiation; format: organism-based; set-up: dose 140 mg/kg, route oral; details: in vivo; in short: as §1
[4] = system: Mus musculus; assay: Phototoxicity in Swiss albino mouse exposed to 4 hrs of 18 J/cm'2 UV light irradiation assessed as erythema at 140 mg/kg, po after 72 hrs; format: organism-based; set-up: dose 140 mg/kg, route oral; details: in vivo; in short: as §1
[5] = system: Mus musculus; assay: Phototoxicity in Swiss albino mouse exposed to 4 hrs of 18 J/cm'2 UV light irradiation assessed as ear thickness at 140 mg/kg, po after 96 hrs; format: organism-based; set-up: dose 140 mg/kg, route oral; details: in vivo; in short: as §1
[6] = system: Mus musculus; assay: Phototoxicity in Swiss albino mouse exposed to 4 hrs of 18 J/cm'2 UV light irradiation assessed as erythema at 140 mg/kg, po after 96 hrs; format: organism-based; set-up: dose 140 mg/kg, route oral; details: in vivo; in short: as §1
[7] = system: Mus musculus; assay: Phototoxicity in Swiss albino mouse exposed to 4 hrs of 18 J/cm'2 UV light irradiation assessed as ear thickness at 140 mg/kg, po after 72 hrs; format: organism-based; set-up: dose 140 mg/kg, route oral; details: in vivo; in short: as §1
[8] = system: Mus musculus; assay: Phototoxicity in Swiss albino mouse exposed to 4 hrs of 18 J/cm'2 UV light irradiation assessed as ear thickness at 140 mg/kg, po after 24 hrs; format: organism-based; set-up: dose 140 mg/kg, route oral; details: in vivo; in short: as §1
[9] = system: Mus musculus; assay: Phototoxicity in Swiss albino mouse exposed to 4 hrs of 18 J/cm'2 UV light irradiation assessed as erythema at 140 mg/kg, po after 48 hrs; format: organism-based; set-up: dose 140 mg/kg, route oral; details: in vivo; in short: as §1
[10] = system: Mus musculus; assay: Phototoxicity in Swiss albino mouse exposed to 4 hrs of 18 J/cm'2 UV light irradiation assessed as erythema at 140 mg/kg, po after 24 hrs; format: organism-based; set-up: dose 140 mg/kg, route oral; details: in vivo; in short: as §1
[11] = system: Mus musculus; assay: Phototoxicity in Swiss albino mouse exposed to 4 hrs of 18 J/cm'2 UV light irradiation assessed as erythema at 140 mg/kg, po; format: organism-based; set-up: dose 140 mg/kg, route oral; details: in vivo; in short: as §1
[12] = system: Mus musculus; assay: Phototoxicity in Swiss albino mouse exposed to 4 hrs of 18 J/cm'2 UV light irradiation assessed as ear thickness at 140 mg/kg, po after 48 hrs; format: organism-based; set-up: dose 140 mg/kg, route oral; details: in vivo; in short: as §1
[13] = system: Mycobacterium tuberculosis; assay: Antibacterial activity against Mycobacterium tuberculosis H37Rv by agar dilution method; format: functional
In short: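 Agar dilution in Middlebrook 7H11 agar supplemented with OADC, following an approach similar to NCCLS guidance. MIC determined in duplicate.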

[14] = Inhibition of Mycobacterium smegmatis DNA gyrase assessed as inhibition of relaxed circular pUC18 supercoiling activity by agarose gel electrophoresis; set-up: species or system Mycolicibacterium smegmatis
In short: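 Gyrase purified from M. smegmatis, pre-incubated with compound in DMSO. Then 400 ng relaxed pUC18 added in 35 mM Tris-HCl pH 7.5, 5 mM MgCl2, 25 mM potassium glutamate, 2 mM spermidine, 2 mM ATP, BSA, yeast tRNA and 5% glycerol. Incubated 30 min at 37 °C; read-out by agarose gel electrophoresis. Ciprofloxacin and 5% DMSO reactions run as controls.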

[15] = Cytotoxicity against african green monkey Vero cells after 72 hrs by MTT assay; format: cell-based; details: chlorocebus sabaeus
In short: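 Cells exposed to compound for 72 h; viability from cellular MTT conversion to formazan; CC50 derived.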

[16] = system: Mycolicibacterium smegmatis; assay: Antibacterial activity against Mycobacterium smegmatis ATCC 14468 by agar dilution method; format: functional
In short: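 Agar dilution on Middlebrook 7H11 agar with OADC supplement, following an NCCLS-type procedure; MIC read in duplicate.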

[17] = system: Mycobacterium tuberculosis; assay: Antimycobacterial activity against Mycobacterium tuberculosis ATCC 35801 infected in CD1 mouse assessed as bacterial load in lungs at 25 mg/kg, ip administered 10 days postinfection for 10 days measured after 35 days of infection; format: functional; details: route intraperitoneal
In short: (§2)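 Six-week-old female CD-1 mice, six per group, infected intravenously via the caudal vein with approximately 10⁷ viable M. tuberculosis ATCC 35801. Intraperitoneal treatment ran days 10–20 post-infection. At day 35, spleen and right lung were homogenized, serially 10-fold diluted and plated on 7H10 agar, incubated 37 °C, 4 weeks. Log CFU compared with vehicle-treated controls.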

[18] = system: Mycobacterium tuberculosis; assay: Antimycobacterial activity against Mycobacterium tuberculosis ATCC 35801 infected in CD1 mouse assessed as bacterial load in spleen at 25 mg/kg, ip administered 10 days postinfection for 10 days measured after 35 days of infection; format: functional; details: route intraperitoneal; in short: as §2
[19] = system: Mycobacterium tuberculosis; assay: Antimycobacterial activity against Mycobacterium tuberculosis ATCC 35801 infected in CD1 mouse assessed as bacterial load in spleen at 50 mg/kg, ip administered 10 days postinfection for 10 days measured after 35 days of infection; format: functional; details: route intraperitoneal; in short: as §2
[20] = system: Mycobacterium tuberculosis; assay: Antimycobacterial activity against Mycobacterium tuberculosis ATCC 35801 infected in CD1 mouse assessed as bacterial load in lungs at 50 mg/kg, ip administered 10 days postinfection for 10 days measured after 35 days of infection; format: functional; details: route intraperitoneal; in short: as §2

Compound	Activity [1]	Activity [2] [mm]	Activity [3] [mm]	Activity [4]	Activity [5] [mm]	Activity [6]	Activity [7] [mm]	Activity [8] [mm]	Activity [9]	Activity [10]	Activity [11]	Activity [12] [mm]	MIC [13] [µM]	IC50 [14] [µg/mL]	CC50 at 72 h [15] [µM]	MIC [16] [µM]	log10cfu [17]	log10cfu [18]	log10cfu [19]	log10cfu [20]
CCn1cc(C(=O)O)c(=O)c2cc(F)c(N3CCNC(C)C3)c(F)c21 (stereo not given) [LOMEFLOXACIN]	Toxic	0.31	0.4	Toxic	0.6	Toxic	0.64	0.48	Toxic	Toxic	Non-toxic	0.53	–	–	–	–	–	–	–	–
CN1CCN(c2cc3c(cc2[N+](=O)[O-])c(=O)c(C(=O)O)cn3C2CC2)CC1c1ccccc1 (stereo not given)	Non-toxic	0.3	0.31	Non-toxic	0.34	Non-toxic	0.32	0.3	Non-toxic	–	Non-toxic	0.32	0.2 (≈ 0.0897 µg/mL)	30 (≈ 66.9 µM)	136	0.87 (≈ 0.39 µg/mL)	–	–	–	–
NNC(=O)c1ccncc1 [ISONIAZID]	–	–	–	–	–	–	–	–	–	–	–	–	0.36 (≈ 0.0494 µg/mL)	–	> 456	45.6 (≈ 6.25 µg/mL)	5.86	4.71	–	–
O=C(O)c1cn(C2CC2)c2cc(N3CCN(Cc4ccc5c(c4)OCO5)CC3)c([N+](=O)[O-])cc2c1=O	Non-toxic	0.25	0.27	Non-toxic	0.29	Non-toxic	0.31	0.28	Non-toxic	Non-toxic	Non-toxic	0.28	0.08 (≈ 0.0394 µg/mL)	30 (≈ 60.9 µM)	127	0.79 (≈ 0.389 µg/mL)	–	–	4.87	5.21
COc1c(N2CCNC(C)C2)c(F)cc2c(=O)c(C(=O)O)cn(C3CC3)c12 (stereo not given) [GATIFLOXACIN]	–	–	–	–	–	–	–	–	–	–	–	–	1.04 (≈ 0.39 µg/mL)	–	> 155	2.08 (≈ 0.781 µg/mL)	–	–	6.92	6.02
